Compound activity (PubChem)
A selection: hits, their analogues and other compounds. The true share with any hit is near 3.1%.
GPR7 antag: human neuropeptides B/W receptor 1 antagonism | P48145 | GPR7-expressing cells, fluorescence antagonist assay | inhibition, % at 4.4 µM | hit rate 1.1% among 290,000; in the data active means inhibition above about 16%, passing the limit was not always enough;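 further: cells stimulated with the agonist NPW; 0% = agonist with vehicle and 100% = vehicle without agonist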
Target sequence (P48145 whole entry, looked up): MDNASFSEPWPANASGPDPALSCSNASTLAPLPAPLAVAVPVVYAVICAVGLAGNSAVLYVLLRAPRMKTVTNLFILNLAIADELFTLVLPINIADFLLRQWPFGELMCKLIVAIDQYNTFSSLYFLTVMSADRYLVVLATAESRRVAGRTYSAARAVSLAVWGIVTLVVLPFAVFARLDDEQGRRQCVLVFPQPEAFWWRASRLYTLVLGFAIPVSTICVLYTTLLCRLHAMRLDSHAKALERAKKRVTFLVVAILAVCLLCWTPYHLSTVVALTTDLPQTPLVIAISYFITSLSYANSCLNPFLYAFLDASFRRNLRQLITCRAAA
GalR3 antagonist: antagonists of human GalR3. O60755. HEK293 GalR3-CNG cAMP membrane potential fluorescence; galR3 body fused to GalR1 C-terminus. inhibition, % at 3 µM. hit rate 0.44% among 360,000;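 active means inhibition above the screen-wide average plus 3 SD, cut at about 13% in these data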;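 further: forskolin and galanin both at EC90 stimulate the cells; cAMP rise reported by CNG channel membrane potential dye signal; 0% = forskolin plus galanin with DMSO and 100% = forskolin alone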
Target sequence (O60755 1-299 limits assumed): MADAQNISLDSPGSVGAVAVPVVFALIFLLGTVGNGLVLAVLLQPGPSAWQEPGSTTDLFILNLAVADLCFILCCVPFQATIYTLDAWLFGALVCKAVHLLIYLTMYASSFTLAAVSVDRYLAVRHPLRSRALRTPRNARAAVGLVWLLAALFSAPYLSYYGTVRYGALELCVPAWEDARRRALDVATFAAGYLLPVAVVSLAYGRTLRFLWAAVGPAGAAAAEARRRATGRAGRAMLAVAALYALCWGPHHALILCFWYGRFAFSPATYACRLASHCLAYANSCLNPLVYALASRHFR
OX1R antag-1: antagonists of human orexin 1 receptor; AID 434989; hit rate 0.43% among 330,000; O43613; inhibition, % at 5 µM; CHO/OX1R cells, Fluo-8 calcium fluorescence, orexin A;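 active means inhibition above its plate's threshold, mean inhibition of all tested compounds on the plate plus 3 SD, cut at about 37% in these data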;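 further: 0% = orexin A challenge wells and 100% = SB-334867-A antagonist wells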
OX1R antag-2: blocks the human orexin 1 receptor | OX1R-expressing cells, FRET antagonist read-out | inhibition, % at 6.6 µM | hit rate 1.8% among 330,000; in the data active means inhibition mostly above about 38%, no sharp cut-off; inactive means mostly below about 40%;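 further: 0% = agonist challenge alone and 100% = reference antagonist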
CHO parental Ca: counter-screen: ATP calcium response change in parental CHO cells; parental CHO-K1, ATP-induced calcium, Fluo-8 fluorescence; inhibition, % at 5.6 µM; hit rate 0.63% among 330,000;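 active means inhibition above that plate's mean sample inhibition plus 3 SD, cut at about 26% in these data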;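 further: 0% = ATP-challenged DMSO wells and 100% = DMSO wells without ATP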
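Test system: parental CHO cells; detection: calcium-sensitive Fluo-8 fluorescence; evaluation: percent inhibition of calcium signal; also added: ATP as calcium-mobilizing challenge; repeats: one well per compound; control set: ATP-challenged DMSO wells low, unchallenged DMSO wells high; compound: single nominal dose of 5.6 µM per compound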
GPR7 antag conf: human GPR7 antagonism, confirmation assay; AID 1952; hit rate 52% among 2,400; GPR7-expressing cells, calcium fluorescence antagonist mode; inhibition, % at 4.4 µM; shares compounds with GPR7 antag; in the data active means inhibition above about 24%;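 further: stimulated with the GPR7 agonist NPW; 0% = agonist plus vehicle and 100% = vehicle alone without agonist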
MCHR1 antag: MCHR1 (human) antagonism in GPR7 counter-screen. MCHR1-expressing cells, fluorescence antagonist assay. inhibition, % at 4.4 µM. shares compounds with GPR7 antag. hit rate 62% among 2,400. AID 2148; in the data active means inhibition above about 22%;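 further: 0% = vehicle with agonist and 100% = vehicle without agonist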
An asterisk follows results filed as active; / = no result given; ! = a repeat was not active.

SMILES	GPR7 antag	GalR3 antagonist	OX1R antag-1	OX1R antag-2	CHO parental Ca	GPR7 antag conf	MCHR1 antag
CN(Cc1ccccc1)C(=O)CCn1c(=O)c2cccn2c2cccnc21	1	-4	-7	6	-13	/	/
C#CCOCCOCCOCCNc1nc(N2CCN(C(=O)[C@H](Cc3cc4ccccc4[nH]3)n3cc([C@@H](N)CC(C)C)nn3)CC2)nc(N2CCN(C(=O)[C@H](Cc3cc4ccccc4[nH]3)n3cc([C@@H](N)CC(C)C)nn3)CC2)n1	79*	/	-5	14	-10	54*	33*
COc1ccc(CCNC(=O)Nc2nc(C(N)Cc3ccccc3)cs2)cc1OC (centres undefined)	/	-1	/	/	/	/	/
CCCCN(CC(=O)NCc1ccc(F)cc1)C(=O)c1ccco1	-1	-5	2	15	1	/	/
CC1CCCN(C(=O)c2ccc([N+](=O)[O-])o2)C1 (centres undefined)	-5	-2	-10	58	-9	/	/
O=C(CCN(CCO)Cc1ccccc1)Nc1ccc(Br)cc1	24*	-8	-15	15	-3	24*	7
CCN(CC)S(=O)(=O)c1ccc(N2CCCC2)c(NC(=O)Cc2c(F)cccc2Cl)c1	31*	-3	-21	14	-24	44*	41*
CCCCn1c(N)c(N(CCOC)C(=O)c2cc(=O)[nH]c3ccccc23)c(=O)[nH]c1=O	/	-7	2	5	3	/	/
Nc1c(C(=O)c2ccccc2)sc(Nc2ccccc2)c1S(=O)(=O)c1ccccc1	22*	-3	-19	26	-9	-27	-23
CSc1ccc(Cn2nnc(C(=O)NCc3ccccc3)c2N)cc1	37*	3	25	2	5	57*	52*
COC(=O)CC1OCC=C2CN3CCC45C6=CC(=O)C(=O)C([N+](=O)[O-])=C6NC4C1C2CC35 (centres undefined)	/	1	/	/	/	/	/
CC(NC(=O)NCc1cccnc1)(C(F)(F)F)C(F)(F)F	-11	-4	6	15	8	/	/
CN1/C(=C\C(=O)C(F)F)C(C)(C)c2ccccc21	-16	-1	-11	-1	-2	/	/
CC(C)OC(=O)CN1CCN(S(=O)(=O)c2cc(Cl)ccc2Cl)CC1	27*	1	-7	18	-11	5	-4
O=C(Nc1ccc(SC(F)F)cc1)C1=CC=CN2CCS(=O)(=O)N=C12	/	-4	-5	7	-2	/	/
CCCN(CC(=O)Nc1ccccc1C)C(=O)c1cccc(S(=O)(=O)N2CCc3ccccc3C2)c1	30*	-2	-3	12	5	28*	55*
Fc1ccccc1Nc1ncnc2c1nnn2Cc1ccccc1	34	-15	-6	2	-7	/	/
COc1cc(/C=N/n2c(C)nnc2C)cc(OC)c1OC	-13	0	-2	0	-14	/	/
CC(C)(c1ccccc1)c1ccc(OCCN2CCOCC2)cc1	37*	-11	-62	1	-10	8	6
CCOc1ccc(CNC(=O)c2ccc3nc(N4CCOCC4)sc3c2)cc1	9	4	-20	7	-8	/	/
CC(SCc1ccccc1)C(=O)Nc1ccc(F)cc1 (centres undefined)	-4	0	-23	26	-11	/	/
Oc1ccc(Nc2nnc(-c3ccc(O)cc3)c3ccccc23)cc1	39*	-6	20	22	-6	54*	62*
CCOc1ccccc1NC(=O)CCN(c1ccc(C)cc1)S(=O)(=O)c1ccccc1	13	-4	1	55	-23	/	/
COc1ccccc1Cn1c(=S)[nH]c2cc(C(=O)N3CCC(C(N)=O)CC3)ccc2c1=O	25*	-1	-9	16	-10	7	12
O=C(CCN1C(=O)c2ccccc2C1=O)Nc1ccc2c(c1)OCCO2	23*	-7	-21	9	-12	0	-1
SMILES	GPR7 antag	GalR3 antagonist	OX1R antag-1	OX1R antag-2	CHO parental Ca	GPR7 antag conf	MCHR1 antag
OCC1(Cc2ccc(Cl)cc2)CCN(CCCc2ccccc2)CC1	26*	-6	-35	2	-14	37*	31*
CCOc1cccc(OCCNC2CCCC2)c1	61*	-3	-19	11	-8	1	-2
O=C(Cc1ccc([N+](=O)[O-])cc1)Nc1ccc(Cl)cc1	3	1	4	17	6	/	/
CC1CCc2c(nc3sc4c(c3c2N)CCCC4)C1 (centres undefined)	22*	-5	-13	19	-19	21	20
Cc1ccc(NC2CCCN(C(=O)c3ccc4[nH]ccc4c3)C2)cc1C (centres undefined)	-8	0	9	46	-4	/	/
COc1cccc(NC(=O)c2ccc3nc(C)c(N(C)Cc4ccc(NC(C)=O)cc4)n3c2)c1	/	-2	/	/	/	/	/
COc1ccc(CC(=O)N2CCNC2=O)cc1	30*	-4	-2	3	-9	-13	-1
Cc1ccc(S(=O)(=O)Nc2cc(S(=O)(=O)N3CCCCC3)ccc2N2CCOCC2)cc1	33*	8	-18	22	-20	0	0
Cc1ccc(S(=O)(=O)N/N=C/c2ccc(OC3CSC3)cc2)cc1	34*	-3	84*	-5	56*	89*	84*
COc1cccc(C(C)(O)c2nc(-c3ccoc3)cs2)c1 (centres undefined)	/	-6	/	/	/	/	/
O=C(N=Nc1c(O)[nH]c2ccccc12)c1cc(-c2cccs2)[nH]n1	29*	-4	9	66*	-3	-6	29*
CCCNC(=O)c1cc(C2CCCN(C(=O)c3ccc(NC(C)=O)cc3)C2)on1 (centres undefined)	/	-6	/	/	/	/	/
COc1ccc(CN2CCC(CO)(CCOc3ccccc3)CC2)c(OC)c1C	28*	-9	-22	25	-14	37*	24*
NC(=S)N/N=C/c1c(O)ccc2ccccc12	23*	2	-2	17	8	1	-1
CCN1CCN(Cc2ccc(NC(=O)c3ccc(C)c(NC(=O)C(=O)c4c[nH]c5ccccc45)c3)cc2C(F)(F)F)CC1	36*	-7	9	46	22	61*	74*
Cc1cccc2cc(CNCC3CCCO3)c(Cl)nc12 (centres undefined)	22*	-3	-19	18	-19	-3	7
CC(/C=C/c1ccc(O)cc1)=NNc1ccccc1	/	-3	/	/	/	/	/
Cc1ccc(-c2nc3ccc(Cl)cn3c2Cc2cccc(Cl)c2)cc1	/	-5	/	/	/	/	/
CN(C)CCCN1c2ccccc2Sc2ccc(Cl)cc21	35*!	-7	-23	14	-6	46*	57*
COc1cc(/C=C(\C#N)C(=O)Nc2ccc(C(=O)O)cc2)ccc1OC(=O)c1cccc(F)c1	31*	-6	1	13	-2	34*	4
Clc1ccccc1Nc1ncnc2c1nnn2Cc1ccccc1	34*	-3	-29	16	-22	24	4
